Measured values published in ChEMBL document CHEMBL1122418, “Synthesis of 3-hydroxy-3-cyclohexylbutyric acid derivatives. 2. Cyclic analogues of mevalonic acid” (1983).

What was measured:
Format in all cases: functional
[1] = species: Rattus norvegicus; assay: Percent inhibition of [14C]acetate incorporation into long-chain fatty acids, after incubation with rat liver slices at 5x10E-4 M concentration
How it was run: (§1)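 Rat liver slices (250 mg) incubated in 4 mL Krebs-Ringer bicarbonate buffer, pH 7.4, with 4 mM [2-14C]acetate, with or without test compound; label recovered in CO2, long-chain fatty acids and cholesterol measured and inhibition calculated against untreated slices. Values are arithmetic means of three determinations.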

[2] = species: Rattus norvegicus; assay: Percent inhibition of [14C]acetate incorporation into cholesterol, after incubation with rat liver slices at 5x10E-4 M concentration; how it was run: as §1
[3] = species: Rattus norvegicus; assay: Percent inhibition of [14C]acetate incorporation into CO2, after incubation with rat liver slices at 5x10E-4 M concentration; how it was run: as §1
[4] = species: Rattus norvegicus; assay: Percent inhibition of [14C]acetate incorporation into long-chain fatty acids, after incubation with rat liver slices at 5x10E-3 M concentration; how it was run: as §1
[5] = species: Rattus norvegicus; assay: Percent inhibition of [14C]acetate incorporation into cholesterol, after incubation with rat liver slices at 5x10E-3 M concentration; how it was run: as §1
[6] = species: Rattus norvegicus; assay: Percent inhibition of [14C]acetate incorporation into CO2, after incubation with rat liver slices at 5x10E-3 M concentration; how it was run: as §1

| Compound | inhibition at 500 µM [1] [%] | inhibition at 500 µM [2] [%] | inhibition at 500 µM [3] [%] | inhibition at 5000 µM [4] [%] | inhibition at 5000 µM [5] [%] | inhibition at 5000 µM [6] [%] |
| --- | --- | --- | --- | --- | --- | --- |
| CC(O)(CC(=O)O)C1CCCCC1 (centres undefined) [CYCLOBUTOIC ACID] | 72 | 32 | 62 |  |  |  |
| CO[C@H]1CCCC[C@H]1C(C)(O)CC(=O)O (some centres undefined) | 57 | 25 | 39 |  |  |  |
| CC(O)(CC(=O)O)[C@@H]1CCCC[C@@H]1O (some centres undefined) | 10 | 10 | 10 | 68 | 50 | 62 |
| CC1CC(=O)O[C@H]2CCCC[C@@H]12 (some centres undefined) | 10 | 10 | 10 | 62 | 39 | 24 |
| CC1(O)CC(=O)O[C@H]2CCCC[C@H]21 (some centres undefined) | 10 | 10 | 10 | 47 | 22 | 37 |
